In brackets after ≈: the same amount, converted by molar mass. Activity calls are given as the source filed them. The rule behind the calls is not given here.
Columns and labels:
Autotaxin [1] = target: T1, Autotaxin (Homo sapiens, UniProt Q13822); assay: Inhibition of recombinant human ATX using bisP-nitrophenyl phosphate as substrate measured after 30 mins
Autotaxin [2] = target: T1, Autotaxin; assay: Inhibition of human ATX expressed in HEK293 Flp-In cells using LPC as substrate measured every 30 sec for 90 mins by fluorescence assay; format: cell-based
[3] = Lipophilicity, log D of the compound at pH 7.4 by chromatographic method; format: physicochemical; conditions: buffer
[4] = Kinetic aqueous solubility by CLND method; format: physicochemical; conditions: read-out: Kinetic_solubility
[5] = Apparent permeability of the compound at pH 7.4; format: physicochemical; conditions: not told
Autotaxin [6] = target: T1, Autotaxin; assay: Inhibition of ATX in human MDA-MB-435S cells using lysophosphatidyl choline as substrate preincubated for 15 mins followed by substrate addition measured after 90 mins; format: cell-based
Autotaxin [7] = target: T1, Autotaxin; assay: Inhibition of ATX (unknown origin) using lysophosphatidyl choline as substrate
Procedure, shortened: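 Human ATX produced in HEK293 Flp-In cells, 20 nM, incubated with 150 μM LPC(18:1) in 50 mM Tris pH 7.4, 0.01% Triton X-100, 50 mM CaCl2 with choline oxidase (1 U/ml), HRP (2 U/ml) and 2 mM homovanillic acid. Choline release read as HVA fluorescence, ex/em 320/450 nm, every 30 s for 90 min. Screen 400 nM–100 μM (n = 3); 10-point curves 0.3 nM–10 μM, n = 2.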

Autotaxin [8] = target: T1, Autotaxin; assay: Noncompetitive inhibition of human ATX expressed in HEK293 Flp-in cells up to 800 nM using varying lysophosphatidyl choline substrate level by Lineweaver-Burk plot analysis; format: cell-based
Procedure, shortened: (§1)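 hATX from HEK293 Flp-In cells; choline release from LPC coupled to choline oxidase/HRP/homovanillic acid fluorescence in Tris pH 7.4 buffer with CaCl2 and Triton X-100. Activity measured across varying LPC concentrations at fixed inhibitor concentrations; mixed-inhibition model fitted to obtain alpha (near 1 taken as noncompetitive), with Lineweaver-Burk double-reciprocal plots for display.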

Autotaxin [9] = target: T1, Autotaxin; assay: Noncompetitive inhibition of human ATX expressed in HEK293 Flp-in cells up to 11 nM using varying lysophosphatidyl choline substrate level by Lineweaver-Burk plot analysis; format: cell-based; procedure, shortened: as §1

Row | Structure (SMILES) | IC50 (Autotaxin [1]) [nM] | IC50 (Autotaxin [2]; read-out: IC50) [nM] | also measured
1 | Cc1c(Oc2cccc(C(=O)O)c2)c2ccc(Cl)cc2n1-c1cnn(C)c1 | 204 | 726 | 
2 | Cc1c(Sc2cccc(C(=O)O)c2)c2ccc(Cl)cc2n1-c1ccccc1 | 5 | 81 | IC50 (Autotaxin [6]): < 300 nM
3 | Cc1c(Sc2cccc(C(=O)O)c2F)c2ccc(Cl)c(F)c2n1CC(=O)N1CC2(CC2)c2ccccc21 |  |  | IC50 (Autotaxin [7]): 2 nM
4 | Cc1c(Sc2cccc(C(=O)O)n2)c2ccc(Cl)cc2n1-c1ccccc1 |  |  | IC50 (Autotaxin [2]; hek293): Nd(Insoluble); chromatographic logD [3]: 4.3; solubility kinetic [4]: 485 µM (≈ 192 µg/mL); Papp [5]: 15.5 ×10⁻⁶ cm/s
5 | Cc1c(Cc2cccc(C(=O)O)c2)c2ccccc2n1-c1cnn(C)c1 |  | > 30000 | 
6 | Cc1c(SCCCC(=O)O)c2ccc(Cl)cc2n1-c1cnn(C)c1 |  | > 30000 | 
7 | Cc1cccc2c1c(Sc1cccc(C(=O)O)n1)c(C)n2-c1cnn(C)c1 |  | > 10000 | 
8 | Cc1c(Sc2cccc(C(=O)O)c2)c2ccccc2n1-c1ccccc1 | > 30000 | > 5000 | 
9 | Cc1c(SCCCC(=O)O)c2ccccc2n1-c1cnn(C)c1 |  | > 10000 | 
10 | Cc1c(Oc2cccc(C(=O)O)c2)c2ccccc2n1-c1cnn(C)c1 |  | > 30000 | 
11 | Cc1[nH]c2ccccc2c1Sc1cccc(C(=O)O)c1 |  | > 30000 | 
12 | Cn1cc(-c2cccc(Sc3cccc(C(=O)O)n3)c2)cn1 |  |  | inhibition (Autotaxin [2]): inactive
13 | Cc1[nH]c2cc(Cl)ccc2c1Sc1cccc(C(=O)O)c1 | 290 | 747 | 
14 | COc1cccc2c1c(Sc1cccc(C(=O)O)n1)c(C)n2-c1cnn(C)c1 |  | > 30000 | 
15 | Cc1c(Cc2cccc(C(=O)O)n2)c2ccccc2n1-c1cnn(C)c1 |  | > 30000 | 
16 | Cc1c(Sc2cccc(C(=O)O)c2)c2ccc(Cl)cc2n1C1CCCC1 | > 4000 | 20000 to 25000 | 
17 | Cc1c(Cc2cccc(C(=O)O)c2)c2ccc(Cl)cc2n1-c1cnn(C)c1 | 33 | 660 | 
18 | Cc1cc2ccc(Cl)cc2n1-c1cnn(C)c1 |  | > 30000 | 

More lines, main results first:

Row | IC50 (Autotaxin [1]) [nM] | IC50 (Autotaxin [2]; read-out: IC50) [nM] | Structure (SMILES) | also measured
19 | 604 | 25 | Cc1[nH]c2cc(Cl)ccc2c1Sc1cccc(C(=O)O)n1 | chromatographic logD [3]: 2.19; solubility kinetic [4]: ≥ 395 µM; Papp [5]: 1.1 ×10⁻⁶ cm/s
20 |  | 258 | Cc1c(Sc2cccc(C(=O)O)n2)c2cc(Cl)ccc2n1-c1cnn(C)c1 | 
21 | > 4000 | 31 | Cc1c(Sc2cccc(C(=O)O)n2)c2ccc(Cl)cc2n1C | chromatographic logD [3]: 2.68; solubility kinetic [4]: 300 µM (≈ 99.8 µg/mL); Papp [5]: 3.2 ×10⁻⁶ cm/s
22 |  | > 30000 | Cc1c(Sc2cccc(C(=O)O)n2)c2ccccc2n1-c1ccccc1 | 
23 | 22 | 4 | Cc1c(Sc2cccc(C(=O)O)n2)c2ccc(Cl)cc2n1-c1cnn(C)c1 | chromatographic logD [3]: 2.7; solubility kinetic [4]: 377 µM (≈ 150 µg/mL); Papp [5]: 2.3 ×10⁻⁶ cm/s; IC50 (Autotaxin [6]): < 300 nM
24 | 75 | 124 | COc1ccc2c(Sc3cccc(C(=O)O)n3)c(C)n(-c3cnn(C)c3)c2c1 | 
25 | 2000 | > 2800 | Cc1c(Sc2cccc(C(=O)O)n2)c2ccc(Cl)cc2n1C1CCCC1 | chromatographic logD [3]: 4.05; solubility kinetic [4]: 336 µM (≈ 130 µg/mL); Papp [5]: 29 ×10⁻⁶ cm/s
26 |  | > 20000 | Cc1[nH]c2cc(F)ccc2c1Sc1cccc(C(=O)O)n1 | 
27 |  | 11 | Cc1c(Sc2cccc(C(=O)O)c2)c2ccc(Cl)cc2n1-c1cnn(C)c1 | chromatographic logD [3]: 3.36; solubility kinetic [4]: 556 µM (≈ 221 µg/mL); Papp [5]: 6.4 ×10⁻⁶ cm/s; IC50 (Autotaxin [6]): < 300 nM
28 |  | > 30000 | Cc1c(Sc2cccc(C(=O)O)n2)c2ccccc2n1C1CCCC1 | 
29 | 89 | 339 | Cc1c(Cc2cccc(C(=O)O)n2)c2ccc(Cl)cc2n1-c1cnn(C)c1 | 
30 |  | > 30000 | Cc1c(Sc2cccc(C(=O)O)n2)c2c(Cl)cccc2n1-c1cnn(C)c1 | 
31 |  | > 8000 | Cc1[nH]c2cccc(C)c2c1Sc1cccc(C(=O)O)n1 | 
32 | 816 | 349 | Cc1c(Sc2cccc(C(=O)O)n2)c2ccc(F)cc2n1-c1ccn(C)n1 | 
33 |  | > 30000 | Cc1[nH]c2ccccc2c1Sc1cccc(C(=O)O)n1 | 
34 | 5700 | 1700 | Cc1c(Sc2cccc(C(=O)O)n2)c2ccccc2n1-c1cnn(C)c1 | inhibition (Autotaxin [8]): Active
35 | 100 | 1200 | Cc1c(Sc2cccc(C(=O)O)c2)c2ccc(Cl)cc2n1C | inhibition (Autotaxin [9]): Active; IC50 (Autotaxin [7]): > 1000 nM
36 |  | 3000 to 3500 | Cc1c(Sc2cccc(C(=O)O)n2)c2c(F)cccc2n1-c1ccn(C)n1 | 
37 | 85 | 25 | Cc1ccc2c(Sc3cccc(C(=O)O)n3)c(C)n(-c3cnn(C)c3)c2c1 | 
38 |  | > 30000 | Cc1c(Sc2cccc(C(=O)O)n2)c2ccccc2n1C | 

— ChEMBL document CHEMBL4000180, “Structure-Activity Relationships of Small Molecule Autotaxin Inhibitors with a Discrete Binding Mode” (J Med Chem, 2017)
